Test results: article PMC2910176 (Food and chemical toxicology : an international journal …, 2010)

Legend:
[1] = test system: human peripheral blood mononuclear cells (PBMC); conditions: ref Yadav et al., 2005; cited from earlier work
[2] = test system: human peripheral blood mononuclear cells (PBMC); conditions: ref Yadav et al., 2005; cited from earlier work; remark: listed apart in the source
[3] = test system: cancer cell lines HepG2, MCF-7 and MDA-MB-231; experiment: Anti-proliferative activity in cancer cell lines; assay type: cell-based, human; conditions: dose-dependent, three cancer cell lines
HepG2 = experiment: MTT cell viability assay in HepG2; assay type: cell-based, human; conditions: for Concentration producing 50% growth inhibition (IC50): HepG2, 48 hours, MTT
[4] = test system: human peripheral blood mononuclear cells (PBMC); experiment: PBMC proliferation; assay type: cell-based; conditions: 72 hours, with polymyxin B; α-turmerone 10 or 15 μg/ml, ar-turmerone 5-15 μg/ml
In short: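 PHA-activated PBMC (PHA 10 μg/ml final; polymyxin B 10 μg/ml present to bind LPS) were incubated 72 h with test compound at 5, 10 or 15 μg/ml, with matched vehicle. [methyl-3H]-thymidine (0.5 μCi/well) was added for the final 6 h. Cells were harvested onto glass-fibre filters for scintillation counting. Results are % cpm relative to untreated control, mean of 8 donors.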

MDA-MB-231 = experiment: MTT cell viability assay in MDA-MB-231; assay type: cell-based, human; conditions: for Concentration producing 50% growth inhibition (IC50): MDA-MB-231, 48 hours, MTT
MCF-7 = experiment: MTT cell viability assay in MCF-7; assay type: cell-based, human; conditions: for Concentration producing 50% growth inhibition (IC50): MCF-7, 48 hours, MTT
Hs-68 = experiment: MTT cell viability assay in normal skin fibroblasts Hs-68; assay type: cell-based, human; conditions: for inhibition of cell proliferation in human normal skin fibroblasts: 3.125–25 μg/ml; for Concentration producing 50% growth inhibition (IC50): Hs-68 normal skin fibroblasts, 48 hours, MTT
[5] = test system: human peripheral blood mononuclear cells (PBMC); experiment: Cytokine production by PBMC; assay type: cell-based; conditions: for TNF-α production in PHA-activated PBMC / IFN-γ production in PHA-activated PBMC / IL-2 production in PHA-activated PBMC: 24 hours; for TNF-α production in PHA-activated PBMC: 10 and 15 μg/ml; for IFN-γ production in PHA-activated PBMC / IL-2 production in PHA-activated PBMC: data not shown
In short: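 PBMC came from buffy coat by Ficoll density separation, with ≥95% trypan-blue viability, at 4 × 10^5/well. Resting or PHA-activated (10 μg/ml final) cells received test compound at 5, 10 or 15 μg/ml, with matched vehicle, for 24 h. Supernatants were recovered by centrifugation (300×g), stored at −80°C and assayed for IL-2, IFN-γ and TNF-α by ELISA. There were 8 donors, four wells each, reported as mean + SD; the statistic was an unpaired t-test versus control.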

MDA-MB-231 cells [6] = experiment: Western blot analysis of apoptosis and proliferation proteins; assay type: cell-based, human; conditions: MDA-MB-231, 40 or 60 μg/ml
In short: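 MDA-MB-231 cells (1 × 10^6) were treated with test compound (40 or 60 μg/ml) or 0.4% v/v ethanol for 24 or 48 h. Lysis used 2% SDS, 10% glycerol, […] Tris-HCl, pH 6.8, on ice, then 95°C for 10 min. Lysates ran on 12% SDS-PAGE onto PVDF and were blocked in 5% milk/TBST. Primaries (overnight) were Bcl-2 and procaspases-3/-8 at 1:100 and cyclin D at 1:200; the β-actin loading control was 1:2000. HRP secondary was used with ECL; three independent experiments.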

MDA-MB-231 cells [7] = experiment: Cell cycle analysis; assay type: cell-based, human; conditions: MDA-MB-231, after treatment
In short: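 MDA-MB-231 cells (3 × 10^5/well, 6-well) were plated overnight and then treated with test compound (30–45 μg/ml). They were fixed in 70% v/v ethanol at 4°C overnight and stained with PI (20 μg/ml) plus RNase A (10 μg/ml) for 30 min at 37°C in the dark. Flow cytometry collected 10,000 cells per sample, and cell cycle and apoptotic peaks were modelled; n=3.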

MDA-MB-231 cells [8] = experiment: Annexin V-FITC/PI staining assay; assay type: cell-based, human; conditions: MDA-MB-231, 24 hours
In short: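 MDA-MB-231 cells (3 × 10^5/well) were exposed to test compound at various concentrations for 24 h. They were washed twice in 1X binding buffer, then labelled with annexin-V FITC plus PI for 15 min at room temperature in the dark, and analysed by flow cytometry. Annexin-V+ PI− (lower right quadrant) was taken as early apoptosis. Three independent experiments were run.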

MDA-MB-231 cells [9] = experiment: DNA fragmentation assay; assay type: cell-based, human; conditions: MDA-MB-231, 24 and 48 hours
In short: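 MDA-MB-231 cells (1 × 10^6) were attached for 24 h in 100 mm dishes, then given test compound (40–80 μg/ml) or 0.4% v/v ethanol for 24 or 48 h. Lysis was 15 min at 37°C in 200 mM Tris-HCl, 100 mM EDTA, 1% SDS, pH 8.3. RNase A, then proteinase K, each ran 90 min at 56°C, followed by ethanol/sodium acetate precipitation. DNA ran on 1.5% agarose with ethidium bromide beside a 100 bp marker; n=3.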

Row | Concentration producing 50% growth inhibition (IC50) (HepG2) [µg/mL] | Concentration producing 50% growth inhibition (IC50) (MDA-MB-231) [µg/mL] | Concentration producing 50% growth inhibition (IC50) (MCF-7) [µg/mL] | SMILES | proliferation of cancer cells [3] | proliferation of PHA-activated PBMC [4] | inhibition of cell proliferation in human normal skin fibroblasts (Hs-68) | Concentration producing 50% growth inhibition (IC50) (Hs-68) [µg/mL] | TNF-α production in PHA-activated PBMC [5] | IFN-γ production in PHA-activated PBMC [5] | IL-2 production in PHA-activated PBMC [5] | other results
1 | – | – | – | COc1cc(/C=C/C(=O)CC(=O)/C=C/c2ccc(O)c(OC)c2)ccc1O [Curcumin, curcumin] | significantly inhibited | – | – | – | – | – | – | PHA-induced proliferation in PBMC [1]: inhibited; IL-2 production in PBMC (PHA-induced) [2]: inhibited
2 | >100 | >100 | >100 | CC(C)=CC(=O)C[C@H](C)c1ccc(C)cc1 [ar-turmerone] | – | significantly stimulate | did not induce any significant inhibition | >100 | significantly increased | neither α-turmerone (AL) nor ar-turmerone (AR) further altered | neither α-turmerone (AL) nor ar-turmerone (AR) further altered | IFN-γ production in resting PBMC ([5]; 24 hours, 5, 10 or 15 μg/ml): significantly increased; IL-2 production in resting PBMC ([5]; 24 hours, 5, 10 or 15 μg/ml): significantly increased; TNF-α production in resting PBMC ([5]; 24 hours, 5, 10 or 15 μg/ml): significantly increased
3 | – | – | – | COc1cc(/C=C/C(O)=C/C(=O)/C=C/c2ccc(O)cc2)ccc1O [Demethoxycurcumin, demethoxycurcumin] | significantly inhibited | – | did not induce any significant inhibition | – | – | – | – | –
4 | 32.9 | 30.2 | 41.8 | CC(C)=CC(=O)CC(C)C1C=CC(C)=CC1 (stereo not drawn) [α-turmerone] | significantly inhibited | significantly stimulate | did not induce any significant inhibition | >100 | significantly increased | neither α-turmerone (AL) nor ar-turmerone (AR) further altered | neither α-turmerone (AL) nor ar-turmerone (AR) further altered | inhibition of cell proliferation compared to the control (HepG2; HepG2, 50 μg/ml, 48 hours): ~70%; Bcl-2 expression (MDA-MB-231 cells [6]): slightly down-regulated; cleaved PARP (MDA-MB-231 cells [6]): observed; expression level of pro-caspase-3 (MDA-MB-231 cells [6]): significantly decreased; expression level of pro-caspase-8 (MDA-MB-231 cells [6]): significantly decreased; expression of cyclin D1 (MDA-MB-231 cells [6]): significantly decreased; proteolytic cleavage of pro-caspase-9 (fragments p35 and p37) (MDA-MB-231 cells [6]): observed; cell cycle arrest (MDA-MB-231 cells [7]): no arrest at any phase of the cell cycle; proportion of early apoptosis cells (Annexin V-FITC positive and PI negative) (MDA-MB-231 cells [8]): increased with the concentrations; inhibition of cell proliferation compared to the control (MDA-MB-231; MDA-MB-231, 50 μg/ml, 48 hours): ~70%; inhibition of cell proliferation compared to the control (MCF-7; MCF-7, 50 μg/ml, 48 hours): ~70%; DNA fragmentation (MDA-MB-231 cells [9]): detected
5 | – | – | – | O=C(/C=C/c1ccc(O)cc1)CC(=O)/C=C/c1ccc(O)cc1 [Bisdemethoxycurcumin, bisdemethoxycurcumin] | significantly inhibited | – | did not induce any significant inhibition | – | – | – | – | –
